Measured values taken from ChEMBL document CHEMBL1123901, “Inhibition of delayed hypersensitivity reactions by cinnamyl 1-thioglycosides” (J Med Chem, 1987).

Tests used:
Type in all cases: functional
Cavia porcellus [1] = species: Cavia porcellus; assay: Effect on guinea pig T cell proliferation was ested by measuring the incorporation of (+/)-[3H]thymidine uptake at the concentration of 100 uM
Method in brief: (§1)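 Strain 2 female guinea pigs were immunized with 100 μg OVA in CFA split over the footpads. At day 14 they received mineral oil ip, and the exudate was collected 4 days later. T cells were enriched on nylon wool. 2×10^5 cells per well were cultured with 10% irradiated (2100 rads) exudate cells, OVA (10 μg/mL) and compound, for 72 h at 37 °C in 5% CO2. [3H]thymidine (1 μCi) was added 18-24 h before harvest. Triplicate wells; mean Δcpm ± SD.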

Cavia porcellus [2] = species: Cavia porcellus; assay: Effect on guinea pig T cell proliferation was tested by measuring the incorporation of [3H]-thymidine uptake at the concentration of 0 uM; method in brief: as §1
Cavia porcellus [3] = species: Cavia porcellus; assay: Inhibitory activity against [3H]thymidine uptake by cinnamyl 1-thioglycosides in guinea pig T cell proliferation; settings: Cavia porcellus, T-cell, 72 h; method in brief: as §1
Cavia porcellus [4] = species: Cavia porcellus; assay: Effect on guinea pig T cell proliferation was tested by measuring the incorporation of [3H]thymidine uptake at the concentration of 10 uM; method in brief: as §1
Cavia porcellus [5] = species: Cavia porcellus; assay: Effect on guinea pig T cell proliferation was tested by measuring the incorporation of [3H]thymidine uptake at the concentration of 1000 uM; method in brief: as §1
Cavia porcellus [6] = species: Cavia porcellus; assay: Effect on guinea pig T cell proliferation was tested by measuring the incorporation of [3H]thymidine uptake at the concentration of 500 uM; method in brief: as §1
Cavia porcellus [7] = species: Cavia porcellus; assay: Effect on guinea pig T cell proliferation was tested by measuring the incorporation of [3H]thymidine uptake at the concentration of 750 uM; method in brief: as §1
Cavia porcellus [8] = species: Cavia porcellus; assay: Effect on guinea pig T cell proliferation was tested by measuring the incorporation of [3H]thymidine uptake at the concentration of 250 uM; method in brief: as §1
Mus musculus [9] = assay: Compound was administered orally to mice before increase in foot-pad thickness at a dose of 2.5 mg/kg; settings: route oral
Method in brief: (§2)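 DTH in A/J female mice (20-23 g): cyclophosphamide 200 mg/kg sc, then iv sensitization with 10^8 washed SRBC 3 days later. On day 6 after sensitization, one hind footpad challenged with 10^8 SRBC in 20 μL, the other given saline. Dosing ip or po to overnight-fasted mice 20 min before challenge. Swelling read at 24 and 48 h as antigen minus saline footpad (mm × 10), by constant-pressure caliper.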

Mus musculus [10] = assay: Percent reduction in mice after oral administration 2.5 mg/kg; method in brief: as §2

| Compound | Activity (Cavia porcellus [1]) | Activity (Cavia porcellus [2]) | IC50 (Cavia porcellus [3]) [µM] | Activity (Cavia porcellus [4]) | Activity (Cavia porcellus [5]) | Activity (Cavia porcellus [6]) | Activity (Cavia porcellus [7]) | Activity (Cavia porcellus [8]) | Activity (Mus musculus [9]) [mm x10] | Reduction (Mus musculus [10]) [%] |
| --- | --- | --- | --- | --- | --- | --- | --- | --- | --- | --- |
| [N-]=[N+]=NCC1OC(SC/C=C/c2ccccc2)C(O)C(O)C1O (stereo not given) | 21.1 Δcpm x10e-3 | 33.5 Δcpm x10e-3 | 240 | 21 Δcpm x10e-3 | 0.06 Δcpm x10e-3 | 2.26 Δcpm x10e-3 | 0 Δcpm x 10^-3 | 14.3 Δcpm x10e-3 | – | – |
| C[C@@H]1C[C@H]2[C@@H]3CCC4=CC(=O)C=C[C@]4(C)[C@@]3(F)[C@@H](O)C[C@]2(C)[C@@]1(O)C(=O)CO [DEXAMETHASONE] | – | – | – | – | – | – | – | – | 0.3 | 68 |
